Diaphorase act: counter-screen for diaphorase-based assays: diaphorase activators and chemical reducers. Diaphorase/resazurin coupled assay, resorufin fluorescence, 16 min; stronger effect = higher value; 1 = vehicle wells, 0 = NADH-free wells. activation factor at 20 µM. 0.005% of 190,000 active;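 active = diaphorase activity raised at least twofold by the compound at 20 µM; inactive = activation factor below 2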
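Assay system: Purified diaphorase enzyme from Clostridium kluyveri | Amount: Enzyme 0.07 U/mL final | Dosing: Compound 20 µM once, DMSO 1% | Timing: 16 min reaction at room temperature | Detection: Fluorescence, excitation 544 nm and emission 590 nm | Evaluation: Higher resorufin formation from activation or reduction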
Diaph inh CS: inhibits diaphorase or chemically oxidizes, flagging diaphorase assay artifacts | 0.69% of 190,000 active | inhibition, % at 20 µM | diaphorase resazurin-to-resorufin fluorescence, NADH, 16 min; bacterial (C. kluyveri) enzyme, not human;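 active = primary screen inhibition at 20 µM above a set limit, cut at about 50% in these data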;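 also: plate controls were DMSO with full reaction for no effect and wells lacking NADH for full effect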
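Assay system: diaphorase enzyme from Clostridium kluyveri; Input: enzyme working solution with 0.14 U/mL diaphorase; Timing: 16 min at room temperature; Technique: resorufin fluorescence, excitation 544 nm, emission 590 nm; Benchmarks: positive control minus NADH, DMSO neutral control.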
PfG6PD inh: PfG6PD (Plasmodium falciparum) enzyme inhibition; PfGluPho enzyme, NADPH resazurin-diaphorase fluorescence; inhibition, % at 20 µM; 0.78% of 350,000 active; AID 504690;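 active = inhibition reaching at least a set limit at 20 µM in the primary screen, cut at about 59% in these data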;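 also: 0% = DMSO wells with substrate and 100% = DMSO wells lacking glucose-6-phosphate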
G6PDH CS: L. mesenteroides G6PDH inhibition counter-screen. Purified L. mesenteroides G6PDH, diaphorase/resazurin coupled fluorescence, 45 min. inhibition, % at 5 µM. 0.12% of 200,000 active. AID 1020
L major viab: Leishmania major promastigote growth inhibition; Leishmania major promastigotes, resazurin fluorescence viability; inhibition, % at 10 µM; 9% of 200,000 active;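 also: promastigotes grown with compound for 44 hours at 28 °C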
Redox H2O2 prof: compounds producing H2O2 with reducing agent – biochemical, NIH compound library profiling, artefact control for MLSCN library redox annotation, primary screen. DTT-dependent redox cycling H2O2, phenol red/HRP absorbance; 100% = 100 µM peroxide control, 0% = buffer. activation, % at 10 µM. 0.03% of 200,000 active;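 active = activation of at least 50% relative to the plate's high and low controls in the primary single-dose screen; inactive = activation below 50%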;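 also: compound incubated with DTT at 0.8 mM final as the reducing agent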
* = called active by the depositor. This excerpt belongs to a sample that is enriched for hits. Rule as the data show it, unless noted: active = inhibition above about 50%; inactive = the rest.

Results for O=C(Nc1nc(-c2ccccc2)cs1)c1ccc(S(=O)(=O)N2CCc3ccccc32)cc1 ?
Diaphorase act: 1; Diaph inh CS: 1; PfG6PD inh: 5; G6PDH CS: -6; L major viab: 99*; Redox H2O2 prof: 1

How did O=C(COc1ncnc2ccccc12)Nc1cccc(S(=O)(=O)N2CCOCC2)c1 do in these assays?
Diaphorase act: 0.9; Diaph inh CS: 11; PfG6PD inh: 5; G6PDH CS: -13; L major viab: 3; Redox H2O2 prof: 0

How did O=C(c1cnc(Cl)c(Cl)c1)N1CCC(Cc2ccccc2)CC1 do in these assays?
Diaphorase act: 0.9; Diaph inh CS: 14; PfG6PD inh: -1; G6PDH CS: -1; L major viab: 4; Redox H2O2 prof: -1

How did Cc1ccc(NC(=O)C2CC(=O)N(c3ccc4c5c(cccc35)CC4)C2)cc1 (stereo not drawn) do in these assays?
Diaphorase act: 0.8; Diaph inh CS: 22; PfG6PD inh: 8; G6PDH CS: 5; L major viab: 12; Redox H2O2 prof: 1

Results for CNC(=O)COc1ccc(C=O)cc1OC ?
Diaphorase act: 0.9; Diaph inh CS: 6; PfG6PD inh: -1; G6PDH CS: -5; L major viab: 60*; Redox H2O2 prof: 0

What do the screens show for `CCCCNC(=O)c1onc(CSc2ccc(OC)cc2)c1C(=O)O`?
Diaphorase act: 1; Diaph inh CS: 0; PfG6PD inh: 16; G6PDH CS: -2; L major viab: -10; Redox H2O2 prof: -4

Results for O=S(=O)(NCc1ccccc1)c1cccc2cccnc12 ?
Diaphorase act: 0.9; Diaph inh CS: 12; PfG6PD inh: 23; G6PDH CS: -2; L major viab: 64*; Redox H2O2 prof: 0

How did COc1ccc(C(=O)NC(C(=O)NCC2(N3CCCCC3)CCCCC2)C(C)C)cc1 (stereo not drawn) do in these assays?
PfG6PD inh: -8

What do the screens show for `CC(C)N1CCN(Cc2coc3ccccc3c2=O)CC1CCO` (stereo not drawn)?
Diaphorase act: 1; Diaph inh CS: 0; PfG6PD inh: 16; G6PDH CS: 15; L major viab: -1; Redox H2O2 prof: 0

Results for Cc1ccccc1NC(=O)Cc1nc(COC(=O)c2nccnc2N)cs1 ?
PfG6PD inh: 21

How did COc1ccccc1N(C(=O)NCc1ccccc1)C1=NCC(C)S1 (stereo not drawn) do in these assays?
Diaphorase act: 0.8; Diaph inh CS: 19; PfG6PD inh: -18; G6PDH CS: 4; L major viab: 57*; Redox H2O2 prof: -1

How did CCOC(=O)c1c(-c2ccc(C)cc2)csc1NC(=O)CCN1CCOCC1 do in these assays?
Diaphorase act: 0.7; Diaph inh CS: 28; PfG6PD inh: 12; G6PDH CS: -9; L major viab: 97*; Redox H2O2 prof: -1

What do the screens show for `Cc1ncc(CN2CCC(CO)(CCc3ccccc3)CC2)s1`?
Diaphorase act: 0.9; Diaph inh CS: 9; PfG6PD inh: -6; G6PDH CS: 20; L major viab: 84*; Redox H2O2 prof: 0

Results for Cc1cccc2cc(C(c3nnnn3CC3CCCO3)N3CCCC4(CCCCC4)C3)c(=O)[nH]c12 (stereo not drawn) ?
Diaphorase act: 0.7; Diaph inh CS: 31; G6PDH CS: 6; L major viab: 38; Redox H2O2 prof: 2

How did Cc1onc(-c2ccccc2)c1C(=O)N/N=C/c1ccc([N+](=O)[O-])s1 do in these assays?
Diaphorase act: 0.9; Diaph inh CS: 12; PfG6PD inh: 25; G6PDH CS: 5; L major viab: 100*; Redox H2O2 prof: 0

How did C/C(CC(=O)Nc1c(C)cc(C)cc1C)=N\NC(=O)c1cnccn1 do in these assays?
Diaphorase act: 1; Diaph inh CS: 4; PfG6PD inh: -6; G6PDH CS: 7; L major viab: -5; Redox H2O2 prof: 0

How did Cn1c(=O)[nH]c(=O)c2c1nc(N1CCNCC1)n2Cc1ccccc1 do in these assays?
PfG6PD inh: 5

What do the screens show for `COc1ccc(Nc2nnc(SCC(=O)c3cc(C)n(CC4CCCO4)c3C)s2)cc1` (stereo not drawn)?
Diaphorase act: 0.9; Diaph inh CS: 8; PfG6PD inh: 18; G6PDH CS: 2; L major viab: 50*; Redox H2O2 prof: -1

What do the screens show for `Cc1ccc(-c2nnc(Nc3ccc(CC(N)=O)cc3)c3ccccc23)cc1S(=O)(=O)NCCO`?
PfG6PD inh: -5

What do the screens show for `Cc1ccc2cc(C(c3nnnn3CC3CCCO3)N3CCc4ccccc4C3)c(=O)[nH]c2c1` (stereo not drawn)?
Diaphorase act: 0.5; Diaph inh CS: 54*; PfG6PD inh: 10; G6PDH CS: -2; L major viab: 93*; Redox H2O2 prof: 3

What do the screens show for `COc1cc(/C=C(\C#N)c2ccccn2)cc(OC)c1O`?
PfG6PD inh: 4

What do the screens show for `COc1ccc(C(=O)NCC2CCCCC2)cc1S(=O)(=O)N1CCOCC1`?
PfG6PD inh: 2

How did CC1Cc2ccccc2N1CC(=O)NC(=O)NC1CCCCC1 (stereo not drawn) do in these assays?
Diaphorase act: 0.7; Diaph inh CS: 29; PfG6PD inh: 16; G6PDH CS: 10; L major viab: 92*; Redox H2O2 prof: -1

Results for O=c1c2ccccc2c(C=NCCCN2CCOCC2)c(O)n1Cc1ccc2c(c1)OCO2 ?
Diaphorase act: 1.1; Diaph inh CS: -5; PfG6PD inh: 8; G6PDH CS: 7; L major viab: 86*; Redox H2O2 prof: 0

Results for CCOc1ccc(NS(=O)(=O)c2cc(NC(=O)c3cccc(C)c3)ccc2Cl)cc1 ?
Diaphorase act: 0.8; Diaph inh CS: 19; PfG6PD inh: 3; G6PDH CS: -24; L major viab: 99*; Redox H2O2 prof: 0

What do the screens show for `Cc1ccc(NC(=O)CN2C(=O)S/C(=C\C(=O)Nc3ccc(Cl)cc3)C2=O)cc1`?
Diaphorase act: 0.9; Diaph inh CS: 7; PfG6PD inh: -11; G6PDH CS: 4; L major viab: 63*; Redox H2O2 prof: 0

What do the screens show for `N#Cc1c(NC(=O)c2ccccc2)sc2c1CCCCC2`?
Diaphorase act: 0.8; Diaph inh CS: 17; PfG6PD inh: 3; G6PDH CS: 3; L major viab: -1; Redox H2O2 prof: 0

Results for CC1CCN(CCCNC(=O)c2ccc3c(=O)n(CCc4ccccc4)c(=O)[nH]c3c2)CC1 ?
Diaphorase act: 0.9; Diaph inh CS: 10; PfG6PD inh: 3; G6PDH CS: 8; L major viab: 97*; Redox H2O2 prof: 0
